Assay results reported in ChEMBL document CHEMBL2176911 (J Med Chem, 2012).
Activity calls are given as the source filed them. No cut-off for these calls is given here.

Tests used:
[1] = biological target: Dual specificity protein kinase CLK4 (Mus musculus, UniProt O35493); assay: Inhibition of mouse recombinant GST-tagged CLK4 expressed in Escherichia coli using GRSRSRSRSRSR as substrate and [gamma33P]ATP after 30 mins by scintillation counting
[2] = biological target: Dual specificity protein kinase CLK3 (Mus musculus, UniProt O35492); assay: Inhibition of mouse recombinant GST-tagged CLK3 expressed in Escherichia coli using GRSRSRSRSRSR as substrate and [gamma33P]ATP after 30 mins by scintillation counting
How it was run: (§1)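 Panel of purified kinases (recombinant from several species plus native enzymes), each assayed radiometrically over a range of inhibitor concentrations; IC50 in μM calculated from the dose-response curves.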

[3] = biological target: Dual specificity protein kinase CLK2 (Mus musculus, UniProt O35491); assay: Inhibition of mouse recombinant GST-tagged CLK2 expressed in Escherichia coli using GRSRSRSRSRSR as substrate and [gamma33P]ATP after 30 mins by scintillation counting; how it was run: as §1
Sequence of Dual specificity protein kinase CLK2 (O35491 whole entry): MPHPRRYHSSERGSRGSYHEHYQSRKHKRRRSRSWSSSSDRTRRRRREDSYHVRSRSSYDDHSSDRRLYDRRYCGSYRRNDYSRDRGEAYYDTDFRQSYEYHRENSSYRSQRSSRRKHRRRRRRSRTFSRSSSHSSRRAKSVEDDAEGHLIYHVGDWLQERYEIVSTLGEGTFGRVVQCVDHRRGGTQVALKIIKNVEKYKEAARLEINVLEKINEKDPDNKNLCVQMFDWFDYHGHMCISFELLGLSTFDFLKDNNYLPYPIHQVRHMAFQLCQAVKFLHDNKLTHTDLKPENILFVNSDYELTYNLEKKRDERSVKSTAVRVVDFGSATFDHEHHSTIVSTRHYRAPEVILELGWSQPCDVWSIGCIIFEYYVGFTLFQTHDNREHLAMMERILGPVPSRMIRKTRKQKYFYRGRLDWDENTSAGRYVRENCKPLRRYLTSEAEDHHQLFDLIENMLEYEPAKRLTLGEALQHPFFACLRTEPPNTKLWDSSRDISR

[4] = biological target: Casein kinase II (Homo sapiens) (UniProt P67870+P68400+P19784); assay: Inhibition of human recombinant CK2 using RRREDEESDDEE as substrate and [gamma33P]ATP at 10 uM after 30 mins by scintillation counting; assay type: protein-complex assay
[5] = Inhibition of pig […] isolated from brain using RRKHAAIGpSAYSITA as substrate and [gamma33P]ATP after 30 mins by scintillation couting; set-up: species or system Sus scrofa; how it was run: as §1
CDK9/cyclin T1 = CDK9/cyclin T1 (Homo sapiens, UniProt P50750); assay: Inhibition of human recombinant CDK9/cyclin T expressed in insect cell using YSPTSPSYSPTSPSYSPTSPSKKKK as substrate and [gamma33P]ATP after 30 mins by scintillation counting; how it was run: as §1
Sequence of CDK9/cyclin T1 (O60563 whole entry): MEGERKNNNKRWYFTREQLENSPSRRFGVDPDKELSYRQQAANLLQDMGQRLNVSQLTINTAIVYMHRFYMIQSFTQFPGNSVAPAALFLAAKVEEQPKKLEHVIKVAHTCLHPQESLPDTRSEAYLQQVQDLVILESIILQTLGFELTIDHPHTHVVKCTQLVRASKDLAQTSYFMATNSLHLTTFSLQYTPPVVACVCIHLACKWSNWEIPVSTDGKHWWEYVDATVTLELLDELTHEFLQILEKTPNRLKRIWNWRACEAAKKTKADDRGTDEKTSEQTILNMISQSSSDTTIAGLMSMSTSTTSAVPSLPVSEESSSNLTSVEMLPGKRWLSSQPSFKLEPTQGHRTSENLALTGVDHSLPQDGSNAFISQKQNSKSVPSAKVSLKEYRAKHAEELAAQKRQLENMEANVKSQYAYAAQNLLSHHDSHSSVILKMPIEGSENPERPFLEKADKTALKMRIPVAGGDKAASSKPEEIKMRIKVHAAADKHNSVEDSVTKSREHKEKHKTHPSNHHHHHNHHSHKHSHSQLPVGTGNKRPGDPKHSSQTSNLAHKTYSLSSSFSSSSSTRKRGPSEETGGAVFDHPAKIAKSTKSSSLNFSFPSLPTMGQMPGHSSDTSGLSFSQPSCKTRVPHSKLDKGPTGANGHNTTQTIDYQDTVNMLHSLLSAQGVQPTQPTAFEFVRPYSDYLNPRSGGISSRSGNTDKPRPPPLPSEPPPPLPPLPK
Sequence of CDK9/cyclin T1 (P50750 whole entry): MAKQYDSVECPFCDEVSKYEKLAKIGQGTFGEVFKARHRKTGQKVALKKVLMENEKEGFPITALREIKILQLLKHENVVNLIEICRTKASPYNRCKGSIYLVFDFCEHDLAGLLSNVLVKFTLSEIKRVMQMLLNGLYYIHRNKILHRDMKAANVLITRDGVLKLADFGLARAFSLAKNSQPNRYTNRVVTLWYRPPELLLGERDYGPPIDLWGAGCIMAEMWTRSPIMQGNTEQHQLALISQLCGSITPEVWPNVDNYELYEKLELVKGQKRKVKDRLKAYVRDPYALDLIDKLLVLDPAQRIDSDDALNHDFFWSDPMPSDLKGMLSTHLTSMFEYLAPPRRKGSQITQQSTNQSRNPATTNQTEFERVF

[6] = biological target: Cyclin-dependent kinase 7/ cyclin H (Homo sapiens, UniProt P50613); assay: Inhibition of human recombinant CDK7/cyclin H expressed in insect cell using YSPTSPSYSPTSPSYSPTSPSKKKK as substrate and [gamma33P]ATP after 30 mins by scintillation counting; how it was run: as §1
[7] = biological target: Cyclin-dependent kinase 2/cyclin A (Homo sapiens, UniProt P24941); assay: Inhibition of CDK2/cyclin A using [gamma33P]ATP after 30 mins by scintillation counting; assay type: protein-complex assay; how it was run: as §1
[8] = Inhibition of starfish CDK1/cyclin B using histone H1 as substrate and [gamma33P]ATP after 30 mins by scintillation counting; set-up: species or system Asteroidea; how it was run: as §1
[9] = biological target: Dual specificity protein kinase CLK1 (Mus musculus, UniProt P22518); assay: Inhibition of mouse recombinant GST-tagged CLK1 expressed in Escherichia coli using GRSRSRSRSRSR as substrate and [gamma33P]ATP after 30 mins by scintillation counting; how it was run: as §1
[10] = Binding affinity to casein kinase 1
[11] = biological target: Dual specificity protein kinase CLK3 (Homo sapiens, UniProt P49761); assay: Binding affinity to CLK3
Sequence of Dual specificity protein kinase CLK3 (Homo sapiens, UniProt P49761) (P49761 whole entry, looked up): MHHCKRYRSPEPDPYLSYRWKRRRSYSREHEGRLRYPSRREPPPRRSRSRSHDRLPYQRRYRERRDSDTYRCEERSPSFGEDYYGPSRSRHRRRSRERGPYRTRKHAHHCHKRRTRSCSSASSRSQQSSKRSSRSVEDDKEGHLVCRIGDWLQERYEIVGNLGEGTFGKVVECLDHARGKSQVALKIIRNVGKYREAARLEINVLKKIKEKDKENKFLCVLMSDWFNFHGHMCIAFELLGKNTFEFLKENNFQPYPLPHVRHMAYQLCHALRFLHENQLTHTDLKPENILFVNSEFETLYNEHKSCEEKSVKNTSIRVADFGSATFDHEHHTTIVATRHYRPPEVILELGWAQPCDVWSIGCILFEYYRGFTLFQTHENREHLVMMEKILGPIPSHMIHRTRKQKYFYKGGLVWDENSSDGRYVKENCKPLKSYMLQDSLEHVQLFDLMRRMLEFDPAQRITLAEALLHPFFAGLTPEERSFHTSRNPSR

[12] = biological target: Dual specificity protein kinase CLK1 (Homo sapiens) (UniProt P49759); assay: Binding affinity to CLK1
Sequence of Dual specificity protein kinase CLK1 (Homo sapiens) (P49759 whole entry, looked up): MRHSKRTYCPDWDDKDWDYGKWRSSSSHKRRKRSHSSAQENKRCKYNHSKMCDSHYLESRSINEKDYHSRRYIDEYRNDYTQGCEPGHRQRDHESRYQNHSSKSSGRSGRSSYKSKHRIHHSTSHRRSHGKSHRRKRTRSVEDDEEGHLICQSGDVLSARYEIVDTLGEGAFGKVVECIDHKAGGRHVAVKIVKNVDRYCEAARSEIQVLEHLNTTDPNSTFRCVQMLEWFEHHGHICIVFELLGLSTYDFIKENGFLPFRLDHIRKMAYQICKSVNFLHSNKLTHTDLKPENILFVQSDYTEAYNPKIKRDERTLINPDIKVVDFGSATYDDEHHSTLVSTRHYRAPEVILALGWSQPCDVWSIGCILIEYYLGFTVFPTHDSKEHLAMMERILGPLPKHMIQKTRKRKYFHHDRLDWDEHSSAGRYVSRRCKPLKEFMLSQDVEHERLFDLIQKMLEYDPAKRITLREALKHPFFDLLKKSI

[13] = biological target: T1, Dual specificity tyrosine-phosphorylation-regulated kinase 2 (Homo sapiens) (UniProt Q92630); assay: Binding affinity to DYRK2
T1 sequence (whole entry): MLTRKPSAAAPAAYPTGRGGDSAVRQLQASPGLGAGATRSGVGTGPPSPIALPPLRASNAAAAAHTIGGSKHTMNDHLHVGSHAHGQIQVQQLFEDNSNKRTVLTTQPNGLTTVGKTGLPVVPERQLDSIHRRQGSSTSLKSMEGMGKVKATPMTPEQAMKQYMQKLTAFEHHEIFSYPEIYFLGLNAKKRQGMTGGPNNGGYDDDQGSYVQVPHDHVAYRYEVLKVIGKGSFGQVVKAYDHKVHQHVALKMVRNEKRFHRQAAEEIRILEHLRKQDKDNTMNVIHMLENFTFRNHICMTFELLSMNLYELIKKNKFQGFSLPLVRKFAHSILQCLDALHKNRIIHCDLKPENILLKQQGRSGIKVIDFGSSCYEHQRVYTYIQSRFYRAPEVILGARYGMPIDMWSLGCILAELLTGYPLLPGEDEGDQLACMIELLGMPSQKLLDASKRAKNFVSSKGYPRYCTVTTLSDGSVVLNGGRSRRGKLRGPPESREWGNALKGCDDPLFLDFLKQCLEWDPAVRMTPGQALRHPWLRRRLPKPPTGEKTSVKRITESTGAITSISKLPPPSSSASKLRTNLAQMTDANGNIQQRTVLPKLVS

[14] = biological target: Dual specificity protein kinase CLK4 (Homo sapiens, UniProt Q9HAZ1); assay: Binding affinity to CLK4
[15] = Inhibition of Leishmania major recombinant CK1 expressed in Escherichia coli using RRKHAAIGpSAYSITA as substrate and [gamma33P]ATP after 30 mins by scintillation counting; how it was run: as §1
[16] = Inhibition of Plasmodium falciparum recombinant GSK3 expressed in Escherichia coli using YRRAAVPPSPSLSRHSSPHQ-phosphoS-EDEEE as substrate and [gamma33P]ATP after 30 mins by scintillation counting; how it was run: as §1
[17] = biological target: Serine/threonine-protein kinase pim-1 (Homo sapiens, UniProt P11309); assay: Inhibition of human recombinant PIM1 expressed in Escherichia coli using histone H1 as substrate and [gamma33P]ATP after 30 mins by scintillation counting
Sequence of Serine/threonine-protein kinase pim-1 (P11309 whole entry): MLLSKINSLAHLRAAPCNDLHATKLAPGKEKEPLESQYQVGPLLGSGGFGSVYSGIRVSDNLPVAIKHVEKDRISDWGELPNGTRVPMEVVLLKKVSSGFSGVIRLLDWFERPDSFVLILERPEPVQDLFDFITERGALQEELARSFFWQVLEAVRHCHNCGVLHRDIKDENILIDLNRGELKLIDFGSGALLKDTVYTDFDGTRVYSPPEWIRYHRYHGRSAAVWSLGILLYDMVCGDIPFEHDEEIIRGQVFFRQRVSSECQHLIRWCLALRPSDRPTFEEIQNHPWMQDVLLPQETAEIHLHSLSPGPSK

[18] = biological target: Glycogen synthase kinase-3 (Sus scrofa, UniProt B2LUN4+I6LNT8); assay: Inhibition of pig GSK3alpha/beta isolated from brain using YRRAAVPPSPSLSRHSSPHQ-phosphoS-EDEEE as substrate and [gamma33P]ATP after 30 mins by scintillation counting; how it was run: as §1
[19] = biological target: Mitogen-activated protein kinase 1 (Rattus norvegicus, UniProt P63086); assay: Inhibition of rat recombinant ERK2 using Ets1 as substrate and [gamma33P]ATP as substrate after 30 mins by scintillation counting; how it was run: as §1
Sequence of Mitogen-activated protein kinase 1 (P63086 whole entry): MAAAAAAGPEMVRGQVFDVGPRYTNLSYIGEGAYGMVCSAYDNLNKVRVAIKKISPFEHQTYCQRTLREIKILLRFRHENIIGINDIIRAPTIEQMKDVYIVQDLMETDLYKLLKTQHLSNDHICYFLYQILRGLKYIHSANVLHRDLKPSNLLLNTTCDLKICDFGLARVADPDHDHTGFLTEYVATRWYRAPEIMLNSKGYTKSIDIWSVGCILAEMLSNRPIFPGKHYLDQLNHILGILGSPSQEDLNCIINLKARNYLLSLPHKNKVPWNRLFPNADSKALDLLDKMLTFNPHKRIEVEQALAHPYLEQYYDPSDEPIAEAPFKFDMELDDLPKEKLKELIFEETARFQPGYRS

[20] = biological target: T2, Dual specificity tyrosine-phosphorylation-regulated kinase 4 (Homo sapiens, UniProt Q9NR20); assay: Inhibition of human recombinant GST-tagged DYRK4 expressed in Escherichia coli using GRSRSRSRSRSR as substrate and [gamma33P]ATP after 30 mins by scintillation counting
T2 sequence (Q9NR20 whole entry): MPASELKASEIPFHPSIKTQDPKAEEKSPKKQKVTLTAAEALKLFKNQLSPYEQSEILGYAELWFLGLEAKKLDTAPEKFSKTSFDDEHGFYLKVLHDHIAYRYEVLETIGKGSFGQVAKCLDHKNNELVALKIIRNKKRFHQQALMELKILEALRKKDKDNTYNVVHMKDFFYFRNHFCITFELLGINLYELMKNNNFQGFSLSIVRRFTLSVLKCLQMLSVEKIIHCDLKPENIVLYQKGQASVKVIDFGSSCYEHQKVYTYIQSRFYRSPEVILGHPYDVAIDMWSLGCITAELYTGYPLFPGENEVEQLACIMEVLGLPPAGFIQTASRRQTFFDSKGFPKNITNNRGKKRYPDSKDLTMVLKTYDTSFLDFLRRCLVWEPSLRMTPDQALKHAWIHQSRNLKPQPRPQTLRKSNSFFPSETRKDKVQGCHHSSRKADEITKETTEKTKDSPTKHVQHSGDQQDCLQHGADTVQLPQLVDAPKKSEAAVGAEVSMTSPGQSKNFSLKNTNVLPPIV

[21] = biological target: Dual specificity tyrosine-phosphorylation-regulated kinase 3 (Homo sapiens, UniProt O43781); assay: Inhibition of human recombinant GST-tagged DYRK3 expressed in Escherichia coli using GRSRSRSRSRSR as substrate and [gamma33P]ATP after 30 mins by scintillation counting
[22] = biological target: Dual specificity tyrosine-phosphorylation-regulated kinase 2 (Homo sapiens, UniProt Q92630); assay: Inhibition of human recombinant GST-tagged DYRK2 expressed in Escherichia coli using GRSRSRSRSRSR as substrate and [gamma33P]ATP after 30 mins by scintillation counting
[23] = biological target: Dual specificity tyrosine-phosphorylation-regulated kinase 1A (Rattus norvegicus) (UniProt Q63470); conditions: CD Sprague-Dawley, 4.5 to 45 uM
[24] = biological target: Dual specificity protein kinase CLK3 (Mus musculus) (UniProt O35492); assay: Inhibition of mouse recombinant GST-tagged CLK3 expressed in Escherichia coli using GRSRSRSRSRSR as substrate and [gamma33P]ATP at 10 uM after 30 mins by scintillation counting
Sequence of Dual specificity protein kinase CLK3 (Mus musculus) (O35492 whole entry): as the sequence (P49761 whole entry, looked up) above, with L55I, R64H, Y83C, P86S, G99A, T484S counted along it
How it was run: (§2)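 Radiometric kinase assay with the RS peptide as substrate and 15 μM [γ-33P]ATP.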

[25] = biological target: Dual specificity protein kinase CLK1 (Mus musculus) (UniProt P22518); assay: Inhibition of mouse recombinant GST-tagged CLK1 expressed in Escherichia coli using GRSRSRSRSRSR as substrate and [gamma33P]ATP at 10 uM after 30 mins by scintillation counting; how it was run: as §2
Sequence of Dual specificity protein kinase CLK1 (Mus musculus) (P22518 whole entry, looked up): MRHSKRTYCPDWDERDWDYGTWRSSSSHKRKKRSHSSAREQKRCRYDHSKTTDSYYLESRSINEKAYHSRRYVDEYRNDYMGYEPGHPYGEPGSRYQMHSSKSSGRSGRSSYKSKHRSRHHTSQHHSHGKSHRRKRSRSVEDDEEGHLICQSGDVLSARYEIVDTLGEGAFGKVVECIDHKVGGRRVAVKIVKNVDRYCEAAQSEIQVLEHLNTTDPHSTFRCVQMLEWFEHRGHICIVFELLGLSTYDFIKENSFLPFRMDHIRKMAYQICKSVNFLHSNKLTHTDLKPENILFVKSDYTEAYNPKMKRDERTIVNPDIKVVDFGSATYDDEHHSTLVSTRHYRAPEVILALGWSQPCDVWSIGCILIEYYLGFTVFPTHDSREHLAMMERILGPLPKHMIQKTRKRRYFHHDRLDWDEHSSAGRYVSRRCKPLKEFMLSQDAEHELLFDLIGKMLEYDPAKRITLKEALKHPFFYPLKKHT

[26] = biological target: T1, Dual specificity tyrosine-phosphorylation-regulated kinase 2 (Homo sapiens); assay: Inhibition of human recombinant GST-tagged DYRK2 expressed in Escherichia coli using GRSRSRSRSRSR as substrate and [gamma33P]ATP at 10 uM after 30 mins by scintillation counting
[27] = biological target: Dual specificity tyrosine-phosphorylation-regulated kinase 1A (Homo sapiens) (UniProt Q13627); assay: Inhibition of human recombinant GST-tagged DYRK1A expressed in Escherichia coli using GRSRSRSRSRSR as substrate and [gamma33P]ATP at 15 uM after 30 mins by scintillation counting
HT-22 [28] = assay: Inhibition of GSK3-mediated […] phosphorylation in mouse HT22 cells at 10 uM after 24 hrs by Western blot analysis in presence of MG132; assay type: cell-based
HT-22 [29] = assay: Neuroprotective activity against glutamate-induced toxicity in mouse HT22 cells after 24 hrs by MTS assay; assay type: functional, cell-based

Sequence of Dual specificity protein kinase CLK4 (Mus musculus, UniProt O35493) (O35493 whole entry): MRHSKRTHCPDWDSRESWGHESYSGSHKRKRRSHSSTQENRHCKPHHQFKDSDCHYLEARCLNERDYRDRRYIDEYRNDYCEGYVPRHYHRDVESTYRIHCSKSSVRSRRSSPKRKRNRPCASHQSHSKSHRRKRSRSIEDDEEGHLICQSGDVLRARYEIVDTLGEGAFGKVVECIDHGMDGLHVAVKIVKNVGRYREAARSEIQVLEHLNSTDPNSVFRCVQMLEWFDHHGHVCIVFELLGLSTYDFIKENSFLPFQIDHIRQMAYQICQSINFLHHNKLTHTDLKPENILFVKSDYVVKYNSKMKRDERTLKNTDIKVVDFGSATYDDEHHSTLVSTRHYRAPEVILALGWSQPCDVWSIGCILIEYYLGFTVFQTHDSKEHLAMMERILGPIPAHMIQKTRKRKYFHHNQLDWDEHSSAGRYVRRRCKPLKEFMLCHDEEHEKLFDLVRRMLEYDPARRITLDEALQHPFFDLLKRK

## COc1ccc2c(c1)[nH]c1c(C)nccc12 [HARMINE]
[1]
  IC50: 0.05 µM
[2]
  IC50: > 10 µM
[3]
  IC50: 0.28 µM
[4]
  inhibition: inactive
[5]
  IC50: 1.8 µM
CDK9/cyclin T1
  IC50: 0.72 µM
[6]
  IC50: > 10 µM
[7]
  IC50: > 30 µM
[8]
  IC50: 18 µM
[9]
  IC50: 0.072 µM
[10]
  Activity: Active
[11]
  Activity: Active
[12]
  Activity: Active
[13]
  Activity: Active
[14]
  Activity: Active
[15]
  IC50: ≥ 10 µM
[16]
  IC50: > 10 µM
[17]
  IC50: > 10 µM
[18]
  IC50: 19 µM
[19]
  IC50: > 30 µM
[20]
  IC50: 9.5 µM
[21]
  IC50: 0.21 µM
[22]
  IC50: 0.12 µM
[23]
  inhibition: Active

## COc1ccc2c3c1O[C@H]1C[C@@H](O)C=C[C@@]31CCN(C)C2
[24]
  inhibition: inactive
[25]
  inhibition: inactive
[26]
  inhibition: inactive
[27]
  inhibition: inactive

## O=C1Nc2cc(Br)ccc2/C1=C1/N=c2ccccc2=C1NO
HT-22 [28]
  inhibition: Active

## CCN(C)C(=O)Oc1cccc([C@H](C)N(C)C)c1
[24]
  inhibition: inactive
[25]
  inhibition: inactive
[26]
  inhibition: inactive
[27]
  inhibition: inactive

## Nc1ccc(C(=O)Nc2cccc(-c3nc(N4CCOCC4)c4oc5ncccc5c4n3)c2)cn1
HT-22 [29]
  Activity: inactive

## COc1cc2c(cc1OC)C(=O)C(CC1CCN(Cc3ccccc3)CC1)C2 (stereo not drawn)
[24]
  inhibition: inactive
[25]
  inhibition: inactive
[26]
  inhibition: inactive
[27]
  inhibition: inactive
